# Laboratory results taken from ChEMBL document CHEMBL5346932, “Structure-activity relationships of actively FhuE transported rifabutin derivatives with potent activity against Acinetobacter baumannii” (Eur J Med Chem, 2023).
# The source made the active and inactive calls. No cut-off for these calls is given here.
# How the values were obtained:
# Type in all cases: functional
# Acinetobacter baumannii [1] = test: Antibacterial activity against Acinetobacter baumannii HUMC1 cultured in RPMI 1640 medium supplemented with 10% FCS assessed as bacterial growth inhibition incubated for 20 hrs by CLSI based microbroth dilution method
# Outline: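 CLSI broth microdilution in RPMI 1640 + 10% FCS in place of CAMHB. Compounds in 2-fold dilution series; inoculum 5×10^5 CFU/mL. Plates held static at 35 °C for 20 h. MIC read visually as the lowest concentration with no visible growth. […] is the reciprocal of this MIC.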
# Acinetobacter baumannii [2] = test: Antibacterial activity against Acinetobacter baumannii HUMC1 harboring FhuE deletion mutant assessed as bacterial growth inhibition incubated for 20 hrs by CLSI based microbroth dilution method
# Outline: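 Microbroth dilution per CLSI in RPMI 1640 + 10% FCS (in place of CAMHB). Compounds as 2-fold serial dilutions; inoculum 5×10^5 CFU/mL of previously described HUMC1-derived mutant strains. Incubated static at 35 °C for 20 h. MIC read visually as lowest concentration preventing visible growth.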
# Staphylococcus aureus = test: Antibacterial activity against Staphylococcus aureus USA300 UAMS-1625 assessed as bacterial growth inhibition incubated for 20 hrs by CLSI based microbroth dilution method
# Outline: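 CLSI broth microdilution in CAMHB against S. aureus USA300 UAMS-1625. Compounds in 2-fold dilution series; inoculum 5×10^5 CFU/mL. Incubated without shaking at 35 °C for 20 h. MIC read visually as the lowest concentration preventing visible growth. Fold changes are relative to the rifabutin MIC.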
# [3] = Acinetobacter baumannii, HUMC1, 20 h, read-out: MIC
smiles,measurement,setting,value
C#CCN1CCC2(CC1)N=C1C(=C3NC(=O)/C(C)=C\C=C\[C@H](C)[C@H](O)[C@@H](C)[C@@H](O)[C@@H](C)[C@H](OC(C)=O)[C@H](C)[C@@H](OC)/C=C/O[C@@]4(C)Oc5c(C)c(O)c(c1c5C4=O)C3=O)N2,MIC,Acinetobacter baumannii [1]; [3],0.008 µg/mL
COC(=O)[C@@H](C)N1CCC2(CC1)N=C1C(=C3NC(=O)/C(C)=C\C=C\[C@H](C)[C@H](O)[C@@H](C)[C@@H](O)[C@@H](C)[C@H](OC(C)=O)[C@H](C)[C@@H](OC)/C=C/O[C@@]4(C)Oc5c(C)c(O)c(c1c5C4=O)C3=O)N2,MIC,Acinetobacter baumannii [1]; [3],0.125 µg/mL
same,MIC,Acinetobacter baumannii [2],0.5 µg/mL
CO[C@H]1/C=C/O[C@@]2(C)Oc3c(C)c(O)c4c(c3C2=O)C2=NC3(CCN(CC5CCCCC5)CC3)NC2=C(NC(=O)/C(C)=C\C=C\[C@H](C)[C@H](O)[C@@H](C)[C@@H](O)[C@@H](C)[C@H](OC(C)=O)[C@@H]1C)C4=O (stereo in doubt; form 2),MIC,Acinetobacter baumannii [1]; 20 h,0.03 µg/mL
CO[C@H]1/C=C/O[C@@]2(C)Oc3c(C)c(O)c4c(c3C2=O)C2=NC3(CCN(C5CCCC5)CC3)NC2=C(NC(=O)/C(C)=C\C=C\[C@H](C)[C@H](O)[C@@H](C)[C@@H](O)[C@@H](C)[C@H](OC(C)=O)[C@@H]1C)C4=O (stereo in doubt; form 2),MIC,Acinetobacter baumannii [1]; 20 h,0.004 µg/mL
COCCN1CCC2(CC1)N=C1C(=C3NC(=O)/C(C)=C\C=C\[C@H](C)[C@H](O)[C@@H](C)[C@@H](O)[C@@H](C)[C@H](OC(C)=O)[C@H](C)[C@@H](OC)/C=C/O[C@@]4(C)Oc5c(C)c(O)c(c1c5C4=O)C3=O)N2,MIC,Acinetobacter baumannii [1]; [3],0.016 µg/mL
CO[C@H]1/C=C/O[C@@]2(C)Oc3c(C)c(O)c4c(c3C2=O)C2=NC3(CCN(CCN5CCOCC5)CC3)NC2=C(NC(=O)/C(C)=C\C=C\[C@H](C)[C@H](O)[C@@H](C)[C@@H](O)[C@@H](C)[C@H](OC(C)=O)[C@@H]1C)C4=O,MIC,Acinetobacter baumannii [1]; [3],1 µg/mL
CO[C@H]1/C=C/O[C@@]2(C)Oc3c(C)c(O)c4c(c3C2=O)C2=NC3(CCN(C[C@H]5CCCO5)CC3)NC2=C(NC(=O)/C(C)=C\C=C\[C@H](C)[C@H](O)[C@@H](C)[C@@H](O)[C@@H](C)[C@H](OC(C)=O)[C@@H]1C)C4=O,MIC,Acinetobacter baumannii [1]; [3],0.125 µg/mL
C#CCCN1CCC2(CC1)N=C1C(=C3NC(=O)/C(C)=C\C=C\[C@H](C)[C@H](O)[C@@H](C)[C@@H](O)[C@@H](C)[C@H](OC(C)=O)[C@H](C)[C@@H](OC)/C=C/O[C@@]4(C)Oc5c(C)c(O)c(c1c5C4=O)C3=O)N2,MIC,Acinetobacter baumannii [1]; [3],0.004 µg/mL
CO[C@H]1/C=C/O[C@@]2(C)Oc3c(C)c(O)c4c(c3C2=O)C2=NC3(CCN(Cc5ccccc5)CC3)NC2=C(NC(=O)/C(C)=C\C=C\[C@H](C)[C@H](O)[C@@H](C)[C@@H](O)[C@@H](C)[C@H](OC(C)=O)[C@@H]1C)C4=O,MIC,Acinetobacter baumannii [1]; [3],0.125 µg/mL
same,Activity,Staphylococcus aureus,Active
CO[C@H]1/C=C/O[C@@]2(C)Oc3c(C)c(O)c4c(c3C2=O)C2=NC3(CCN(CCC(C)C)CC3)NC2=C(NC(=O)/C(C)=C\C=C\[C@H](C)[C@H](O)[C@@H](C)[C@@H](O)[C@@H](C)[C@H](OC(C)=O)[C@@H]1C)C4=O,MIC,Acinetobacter baumannii [1]; [3],0.016 µg/mL
same,Activity,Staphylococcus aureus,Active
same,MIC,Acinetobacter baumannii [2],0.5 µg/mL
CCCCN1CCC2(CC1)N=C1C(=C3NC(=O)/C(C)=C\C=C\[C@H](C)[C@H](O)[C@@H](C)[C@@H](O)[C@@H](C)[C@H](OC(C)=O)[C@H](C)[C@@H](OC)/C=C/O[C@@]4(C)Oc5c(C)c(O)c(c1c5C4=O)C3=O)N2,MIC,Acinetobacter baumannii [1]; [3],0.004 µg/mL
same,Activity,Staphylococcus aureus,Active
CCOC(=O)N1CCC2(CC1)N=C1C(=C3NC(=O)/C(C)=C\C=C\[C@H](C)[C@H](O)[C@@H](C)[C@@H](O)[C@@H](C)[C@H](OC(C)=O)[C@H](C)[C@@H](OC)/C=C/O[C@@]4(C)Oc5c(C)c(O)c(c1c5C4=O)C3=O)N2,MIC,Acinetobacter baumannii [1]; [3],8 µg/mL
CO[C@H]1/C=C/O[C@@]2(C)Oc3c(C)c(O)c4c(c3C2=O)C2=NC3(CCN(C(C)=O)CC3)NC2=C(NC(=O)/C(C)=C\C=C\[C@H](C)[C@H](O)[C@@H](C)[C@@H](O)[C@@H](C)[C@H](OC(C)=O)[C@@H]1C)C4=O,MIC,Acinetobacter baumannii [1]; [3],4 µg/mL
CO[C@H]1/C=C/O[C@@]2(C)Oc3c(C)c(O)c4c(c3C2=O)C2=NC3(CCCCC3)NC2=C(NC(=O)/C(C)=C\C=C\[C@H](C)[C@H](O)[C@@H](C)[C@@H](O)[C@@H](C)[C@H](OC(C)=O)[C@@H]1C)C4=O,MIC,Acinetobacter baumannii [1]; [3],0.125 µg/mL
same,MIC,Acinetobacter baumannii [2],0.5 µg/mL
CO[C@H]1/C=C/O[C@@]2(C)Oc3c(C)c(O)c4c(c3C2=O)C2=NC3(CCN(CC(=O)N(C)C)CC3)NC2=C(NC(=O)/C(C)=C\C=C\[C@H](C)[C@H](O)[C@@H](C)[C@@H](O)[C@@H](C)[C@H](OC(C)=O)[C@@H]1C)C4=O,MIC,Acinetobacter baumannii [1]; [3],0.5 µg/mL
CO[C@H]1/C=C/O[C@@]2(C)Oc3c(C)c(O)c4c(c3C2=O)C2=NC3(CCN(CC#N)CC3)NC2=C(NC(=O)/C(C)=C\C=C\[C@H](C)[C@H](O)[C@@H](C)[C@@H](O)[C@@H](C)[C@H](OC(C)=O)[C@@H]1C)C4=O,MIC,Acinetobacter baumannii [1]; [3],0.25 µg/mL
CO[C@H]1/C=C/O[C@@]2(C)Oc3c(C)c(O)c4c(c3C2=O)C2=NC3(CCOCC3)NC2=C(NC(=O)/C(C)=C\C=C\[C@H](C)[C@H](O)[C@@H](C)[C@@H](O)[C@@H](C)[C@H](OC(C)=O)[C@@H]1C)C4=O,MIC,Acinetobacter baumannii [1]; [3],2 µg/mL
CO[C@H]1/C=C/O[C@@]2(C)Oc3c(C)c(O)c4c(c3C2=O)C2=NC3(CCN(C5CCCCC5C)CC3)NC2=C(NC(=O)/C(C)=C\C=C\[C@H](C)[C@H](O)[C@@H](C)[C@@H](O)[C@@H](C)[C@H](OC(C)=O)[C@@H]1C)C4=O (some centres not stated),MIC,Acinetobacter baumannii [1]; [3],0.125 µg/mL
COC(=O)CN1CCC2(CC1)N=C1C(=C3NC(=O)/C(C)=C\C=C\[C@H](C)[C@H](O)[C@@H](C)[C@@H](O)[C@@H](C)[C@H](OC(C)=O)[C@H](C)[C@@H](OC)/C=C/O[C@@]4(C)Oc5c(C)c(O)c(c1c5C4=O)C3=O)N2,MIC,"Acinetobacter baumannii [1]; Acinetobacter baumannii, HUMC1, read-out: MIC",0.5 µg/mL
same,MIC,Acinetobacter baumannii [2],0.5 µg/mL
CO[C@H]1/C=C/O[C@@]2(C)Oc3c(C)c(O)c4c(c3C2=O)C2=NC3(CCN(CC5CCCCC5)CC3)NC2=C(NC(=O)/C(C)=C\C=C\[C@H](C)[C@H](O)[C@@H](C)[C@@H](O)[C@@H](C)[C@H](OC(C)=O)[C@@H]1C)C4=O (stereo in doubt; form 1) [listing 1 of 2 here],Activity,Staphylococcus aureus,Active
CO[C@H]1/C=C/O[C@@]2(C)Oc3c(C)c(O)c4c(c3C2=O)C(=N)C(N)=C(NC(=O)/C(C)=C\C=C\[C@H](C)[C@H](O)[C@@H](C)[C@@H](O)[C@@H](C)[C@H](OC(C)=O)[C@@H]1C)C4=O,MIC,Acinetobacter baumannii [1]; [3],0.5 µg/mL
CO[C@H]1/C=C/O[C@@]2(C)Oc3c(C)c(O)c4c(c3C2=O)C2=NC3(CCN(C5CCN(C)CC5)CC3)NC2=C(NC(=O)/C(C)=C\C=C\[C@H](C)[C@H](O)[C@@H](C)[C@@H](O)[C@@H](C)[C@H](OC(C)=O)[C@@H]1C)C4=O,MIC,Acinetobacter baumannii [1]; [3],0.25 µg/mL
CO[C@H]1/C=C/O[C@@]2(C)Oc3c(C)c(O)c4c(c3C2=O)C2=NC3(CCN(C5CCCC(C)C5)CC3)NC2=C(NC(=O)/C(C)=C\C=C\[C@H](C)[C@H](O)[C@@H](C)[C@@H](O)[C@@H](C)[C@H](OC(C)=O)[C@@H]1C)C4=O (some centres not stated),MIC,Acinetobacter baumannii [1]; [3],0.03 µg/mL
CO[C@H]1/C=C/O[C@@]2(C)Oc3c(C)c(O)c4c(c3C2=O)C2=NC3(CCN(CC5CC5)CC3)NC2=C(NC(=O)/C(C)=C\C=C\[C@H](C)[C@H](O)[C@@H](C)[C@@H](O)[C@@H](C)[C@H](OC(C)=O)[C@@H]1C)C4=O,MIC,Acinetobacter baumannii [1]; [3],0.001 µg/mL
same,Activity,Staphylococcus aureus,Active
same,MIC,Acinetobacter baumannii [2],0.5 µg/mL
CO[C@H]1/C=C/O[C@@]2(C)Oc3c(C)c(O)c4c(c3C2=O)C2=NC3(CC[N+](C)(C)CC3)NC2=C(NC(=O)/C(C)=C\C=C\[C@H](C)[C@H](O)[C@@H](C)[C@@H](O)[C@@H](C)[C@H](OC(C)=O)[C@@H]1C)C4=O.[I-],MIC,Acinetobacter baumannii [1]; [3],8 µg/mL
CO[C@H]1/C=C/O[C@@]2(C)Oc3c(C)c(O)c4c(c3C2=O)C2=NC3(CCN(C(C)(C)CC(C)(C)C)CC3)NC2=C(NC(=O)/C(C)=C\C=C\[C@H](C)[C@H](O)[C@@H](C)[C@@H](O)[C@@H](C)[C@H](OC(C)=O)[C@@H]1C)C4=O,MIC,Acinetobacter baumannii [1]; [3],0.03 µg/mL
CO[C@H]1/C=C/O[C@@]2(C)Oc3c(C)c(O)c4c(c3C2=O)C2=NC3(CCN(CCc5ccccc5)CC3)NC2=C(NC(=O)/C(C)=C\C=C\[C@H](C)[C@H](O)[C@@H](C)[C@@H](O)[C@@H](C)[C@H](OC(C)=O)[C@@H]1C)C4=O,MIC,Acinetobacter baumannii [1]; [3],0.5 µg/mL
same,Activity,Staphylococcus aureus,Active
CO[C@H]1/C=C/O[C@@]2(C)Oc3c(C)c(O)c4c(c3C2=O)C2=NC3(CCN([C@H]5CCCO5)CC3)NC2=C(NC(=O)/C(C)=C\C=C\[C@H](C)[C@H](O)[C@@H](C)[C@@H](O)[C@@H](C)[C@H](OC(C)=O)[C@@H]1C)C4=O,MIC,Acinetobacter baumannii [1]; [3],0.016 µg/mL
CO[C@H]1/C=C/O[C@@]2(C)Oc3c(C)c(O)c4c(c3C2=O)C2=NC3(CCN(C5CCOCC5)CC3)NC2=C(NC(=O)/C(C)=C\C=C\[C@H](C)[C@H](O)[C@@H](C)[C@@H](O)[C@@H](C)[C@H](OC(C)=O)[C@@H]1C)C4=O,MIC,Acinetobacter baumannii [1]; [3],0.008 µg/mL
COC(=O)CCCN1CCC2(CC1)N=C1C(=C3NC(=O)/C(C)=C\C=C\[C@H](C)[C@H](O)[C@@H](C)[C@@H](O)[C@@H](C)[C@H](OC(C)=O)[C@H](C)[C@@H](OC)/C=C/O[C@@]4(C)Oc5c(C)c(O)c(c1c5C4=O)C3=O)N2,MIC,Acinetobacter baumannii [1]; [3],0.5 µg/mL
CO[C@H]1/C=C/O[C@@]2(C)Oc3c(C)c(O)c4c(c3C2=O)C2=NC3(CCN(CC5CCCCC5)CC3)NC2=C(NC(=O)/C(C)=C\C=C\[C@H](C)[C@H](O)[C@@H](C)[C@@H](O)[C@@H](C)[C@H](OC(C)=O)[C@@H]1C)C4=O (stereo in doubt; form 1) [listing 2 of 2 here],MIC,Acinetobacter baumannii [1]; [3],0.06 µg/mL
CO[C@H]1/C=C/O[C@@]2(C)Oc3c(C)c(O)c4c(c3C2=O)C2=NC3(CCN(C5CC5)CC3)NC2=C(NC(=O)/C(C)=C\C=C\[C@H](C)[C@H](O)[C@@H](C)[C@@H](O)[C@@H](C)[C@H](OC(C)=O)[C@@H]1C)C4=O (stereo in doubt; form 2),MIC,Acinetobacter baumannii [1]; 20 h,0.001 µg/mL
